Measurements gathered from unrelated publications.
Observed: cell growth or viability

COc1cc2c(cc1OS(N)(=O)=O)CC[C@@H]1[C@@H]2CC[C@]2(C)[C@@H](OS(N)(=O)=O)CC[C@@H]12  GI50 (MDA-MB-231): 0.29 µM
CCN1C(=O)SC[C@H]1[C@@]1(O)C[C@H]2C[C@@H](CC[C@H](C)/C=C\C=C\CC/C(C)=C\C(=O)O2)O1  IC50 (MDA-MB-231; MTT; 72 h): 7.19 µM
COc1cccc2c1C(=O)c1c(O)c3c(c(O)c1C2=O)C[C@@](O)(C(=O)CO)C[C@@H]3O[C@H]1C[C@H](N)[C@H](O)[C@H](C)O1  IC50 (LLC-PK11; 48 h): 0.9 µg/mL
Cl.O[C@]12C=C(c3nccc4c3[nH]c3ccccc34)[C@@H]3CCN(CCCC/C=C\CC1)C[C@@]31C[C@@H]3/C=C\CCCCN3[C@H]12  IC50 (LLC-PK11; neutral red; 48 h): 0.69 µg/mL
COc1ccc(C(=O)c2c[nH]c3ncc(-c4ccc(N5CCN(S(C)(=O)=O)CC5)nc4)cc23)cc1  viability (MRC5; MTT; 10 µM; 48 h): 70.1%
C/C1=C/C(=O)O[C@@H]2C[C@@H](CC[C@H](C)/C=C\C=C\CC1)O[C@@](O)([C@@H]1CSC(=O)N1Cc1ccccc1)C2  IC50 (MDA-MB-231; MTT; 72 h): 2.72 µM
COc1cc2c(cc1OS(N)(=O)=O)CCN(Cc1cc(Br)c(OC)c(OC)c1)C2  GI50 (MDA-MB-231; WST-1; 96 h): 0.03 µM
N.N.[Cl][Pt][Cl]  GI50 (MDA-MB-231; MTT; 72 h): 4.18 µM
N.N.[Cl][Pt][Cl]  IC50 (BEL-7404; MTT; 48 h): 13.1 µM
O=C(O)CCn1cc(C(=O)c2ccc(F)cc2)c2cc(-c3ccc(N4CCNCC4)nc3)cnc21  viability (MRC5; MTT; 10 µM; 48 h): 77.7%
C/C1=C/C(=O)O[C@@H]2C[C@@H](CC[C@H](C)/C=C\C=C\CC1)O[C@@](O)([C@@H]1CSC(=O)N1)C2  IC50 (MDA-MB-231; MTT; 72 h): 4.19 µM
O=C(c1ccc(F)cc1)c1c[nH]c2ncc(-c3ccc(N4CCOCC4)nc3)cc12  viability (MRC5; MTT; 10 µM; 48 h): 68.1%
CCCS(=O)(=O)Nc1ccc(F)c(C(=O)c2c[nH]c3ncc(Cl)cc23)c1F  EC50 (A-375): 0.03 µM
